Data from ChEMBL document CHEMBL1124440, “Resolved N,N-dialkylated 2-amino-8-hydroxytetralins: stereoselective interactions with 5-HT1A receptors in the brain” (J Med Chem, 1989).

Columns and labels:
[1] = molecular target: T1, Tryptophan 5-hydroxylase 1 (Rattus norvegicus) (UniProt P09810); test: Approximate dose levels for a half maximal reduction of 5-HTP levels; type: functional
T1 sequence (whole entry): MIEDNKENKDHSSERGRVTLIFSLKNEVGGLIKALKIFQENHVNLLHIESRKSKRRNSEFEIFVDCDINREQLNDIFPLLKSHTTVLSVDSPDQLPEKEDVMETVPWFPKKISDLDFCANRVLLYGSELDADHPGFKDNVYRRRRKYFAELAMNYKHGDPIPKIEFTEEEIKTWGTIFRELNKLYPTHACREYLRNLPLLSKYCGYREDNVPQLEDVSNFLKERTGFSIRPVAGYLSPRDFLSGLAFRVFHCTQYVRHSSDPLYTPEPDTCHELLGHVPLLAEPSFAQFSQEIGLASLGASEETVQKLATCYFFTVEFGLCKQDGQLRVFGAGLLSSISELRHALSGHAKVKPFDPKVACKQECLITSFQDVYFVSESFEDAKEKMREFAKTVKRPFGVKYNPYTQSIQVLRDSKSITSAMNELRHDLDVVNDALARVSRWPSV
Summary of the method: (§1)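 Rats given test drug s.c. in the neck as hydrochloride (5 mL/kg), not reserpine-pretreated; 30 min later NSD 1015 (60 mg/kg, i.e. 287 μmol/kg sc), killed 30 min after that. Brain regions dissected. 5-HTP measured by ion-pair reversed-phase HPLC with electrochemical detection. Mean ± SEM, n = 15 controls, 3–5 per dose; ANOVA with Dunnett's t test vs controls.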

[2] = molecular target: T1, Tryptophan 5-hydroxylase 1 (Rattus norvegicus); test: Compound was tested for its effect on NSD 1015 induced accumulation of 5-HTP(ng/g) in rats in limbic system at a dosage of 10 umol/kg; type: functional, tissue-based; summary of the method: as §1
[3] = molecular target: T1, Tryptophan 5-hydroxylase 1 (Rattus norvegicus); test: Compound was tested for its effect on NSD 1015 induced accumulation of 5-HTP(ng/g) in rats in corpus striatum at a dosage of 10 umol/kg; type: functional; summary of the method: as §1
[4] = molecular target: T1, Tryptophan 5-hydroxylase 1 (Rattus norvegicus); test: Compound was tested for its effect on NSD 1015 induced accumulation of 5-HTP(ng/g) in rats in corpus striatum at a dosage of 32 umol/kg; type: functional, tissue-based; summary of the method: as §1
Rattus norvegicus [5] = test: No of rats exhibiting 5-HT motor syndrome tested in reserpinized rats at a subcutaneous dose of 32 umol/kg; 4 rats out of 4 showed activity; type: functional
[6] = molecular target: T1, Tryptophan 5-hydroxylase 1 (Rattus norvegicus); test: Compound was tested for its effect on NSD 1015 induced accumulation of 5-HTP(ng/g) in rats in limbic system at a dosage of 32 umol/kg; type: functional, tissue-based; summary of the method: as §1
[7] = molecular target: T2, 5-hydroxytryptamine receptor 1A (Rattus norvegicus, UniProt P19327); test: Concentration of compound required to inhibit cortical 5-hydroxytryptamine 1A receptor binding sites in rat brain was evaluated; type: tissue-based
T2 sequence (P19327 whole entry): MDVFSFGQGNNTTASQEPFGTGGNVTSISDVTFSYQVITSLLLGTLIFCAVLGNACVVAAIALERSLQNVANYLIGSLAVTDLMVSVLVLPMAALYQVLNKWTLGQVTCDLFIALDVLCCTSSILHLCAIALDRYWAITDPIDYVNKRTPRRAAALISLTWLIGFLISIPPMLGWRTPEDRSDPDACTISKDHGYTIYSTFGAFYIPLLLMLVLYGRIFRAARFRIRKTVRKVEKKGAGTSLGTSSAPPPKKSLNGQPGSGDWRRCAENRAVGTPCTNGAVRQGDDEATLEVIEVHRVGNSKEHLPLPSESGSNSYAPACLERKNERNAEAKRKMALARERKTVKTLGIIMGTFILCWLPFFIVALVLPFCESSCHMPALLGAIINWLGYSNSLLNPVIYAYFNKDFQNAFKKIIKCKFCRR

Rattus norvegicus [8] = test: No of rats exhibiting 5-HT motor syndrome tested in reserpinized rats at a subcutaneous dose of 10 umol/kg; 0 rats out of 4 showed activity; type: functional
Rattus norvegicus [9] = test: No of rats exhibiting 5-HT motor syndrome rats tested in reserpinized rats at a subcutaneous dose of 10 umol/kg; 4 rats out of 4; type: functional
Rattus norvegicus [10] = test: No of rats exhibiting 5-HT motor syndrome rats tested in reserpinized rats at a subcutaneous dose of 32 umol/kg; 3 rats out of 3; type: functional
Rattus norvegicus [11] = test: No of rats exhibiting 5-HT motor syndrome tested in reserpinized rats at a subcutaneous dose of 3.2 umol/kg; 0 rats out of 4 showed activity; type: functional
[12] = molecular target: T1, Tryptophan 5-hydroxylase 1 (Rattus norvegicus); test: Compound was tested for its effect on NSD 1015 induced accumulation of 5-HTP(ng/g) in rats in limbic system at a dosage of 0.32 umol/kg; type: functional, tissue-based; summary of the method: as §1
Rattus norvegicus [13] = test: Number of rats exhibiting 5-HT motor syndrome in reserpinized rats at a subcutaneous dose of 1.0 umol/kg; 0 rats out of 3 showed activity; type: functional
[14] = molecular target: T1, Tryptophan 5-hydroxylase 1 (Rattus norvegicus); test: Compound was tested for its effect on NSD 1015 induced accumulation of 5-HTP in rats in corpus striatum at a dosage of 0.32 umol/kg; type: functional, tissue-based; summary of the method: as §1
[15] = molecular target: T1, Tryptophan 5-hydroxylase 1 (Rattus norvegicus); test: Compound was tested for its effect on NSD 1015 induced accumulation of 5-HTP(ng/g) in rats in limbic system at a dosage of 1.0 umol/kg; type: functional, tissue-based; summary of the method: as §1
[16] = molecular target: T1, Tryptophan 5-hydroxylase 1 (Rattus norvegicus); test: Compound was tested for its effects on NSD 1015 induced accumulation of 5-HTP(ng/g) in rats in limbic system at a dosage of 0.10 umol/kg; type: functional, tissue-based; summary of the method: as §1
[17] = molecular target: T1, Tryptophan 5-hydroxylase 1 (Rattus norvegicus); test: Compound was tested for its effect on NSD 1015 induced accumulation of 5-HTP(ng/g) in rats in corpus striatum at a dosage of 1.0 umol/kg; type: functional; summary of the method: as §1
[18] = molecular target: T1, Tryptophan 5-hydroxylase 1 (Rattus norvegicus); test: Compound was tested for its effect on NSD 1015 induced accumulation of 5-HTP(ng/g) in rats in limbic system at a dosage of 3.2 umol/kg; type: functional, tissue-based; summary of the method: as §1
[19] = molecular target: T1, Tryptophan 5-hydroxylase 1 (Rattus norvegicus); test: Compound was tested for its effect on NSD 1015 induced accumulation of 5-HTP in rats corpus striatum at a dosage of 0.10 umol/kg; type: functional, tissue-based; summary of the method: as §1
[20] = molecular target: T1, Tryptophan 5-hydroxylase 1 (Rattus norvegicus); test: Compound was tested for its effect on NSD 1015 induced accumulation of 5-HTP(ng/g) in rats in corpus striatum at a dosage of 3.2 umol/kg; type: functional; summary of the method: as §1
Rattus norvegicus [21] = test: No of rats exhibiting 5-HT motor syndrome tested in reserpinized rats at a subcutaneous dose of a. 0.1 umol/kg; 0 rats out of 4 showed activity; type: functional
[22] = molecular target: T1, Tryptophan 5-hydroxylase 1 (Rattus norvegicus); test: Compound was tested for its effect on NSD 1015 induced accumulation of 5-HTP(ng/g) in rats in limbic system at a dosage of 0.10 umol/kg; type: functional, tissue-based; summary of the method: as §1
[23] = molecular target: T1, Tryptophan 5-hydroxylase 1 (Rattus norvegicus); test: Compound was tested for its effect on NSD 1015 induced accumulation of 5-HTP(ng/g) in rats in corpus striatum at a dosage of 0.032 umol/kg; type: functional; summary of the method: as §1
Rattus norvegicus [24] = test: No of rats exhibiting 5-HT motor syndrome tested in reserpinized rats at a subcutaneous dose of 1.0 umol/kg; 3 rats out of 3 showed activity; type: functional
[25] = molecular target: T1, Tryptophan 5-hydroxylase 1 (Rattus norvegicus); test: Compound was tested for its effect on NSD 1015 induced accumulation of 5-HTP(ng/g) in rats in limbic system at a dosage of 0.032 umol/kg; type: functional; summary of the method: as §1
Rattus norvegicus [26] = test: No of rats exhibiting 5-HT motor syndrome tested in reserpinized rats at a subcutaneous dose of 0.32 umol/kg; 4 rats out of 4 showd activity; type: functional
Rattus norvegicus [27] = test: No of rats exhibiting 5-HT motor syndrome tested in reserpinized rats at a subcutaneous dose of 0.32 umol/kg; 0 rats out of 5 showed activity; type: functional
Rattus norvegicus [28] = test: No of rats exhibiting 5-HT motor syndrome tested in reserpinized rats at a subcutaneous dose of 1.0 umol/kg; 4 rats out of 5 showed activity; type: functional

| Structure (SMILES) | ED50 [1] [µmol/kg] | Activity [2] [ng/g] | Activity [3] [ng/g] | IC50 [7] [nM] | Activity [12] [ng/g] | Activity [14] [ng/g] | Activity [15] [ng/g] | Activity [17] [ng/g] | Activity [19] [ng/g] | Activity [22] [ng/g] | Activity [23] [ng/g] | Activity [25] [ng/g] | also measured |
| --- | --- | --- | --- | --- | --- | --- | --- | --- | --- | --- | --- | --- | --- |
| CCCCN(CCCC)[C@@H]1CCc2cccc(O)c2C1 | 20 | 145 | 80 | 109 |  |  |  |  |  |  |  |  | Activity [4]: 63 ng/g; Activity (Rattus norvegicus [5]): 4; Activity [6]: 106 ng/g; Activity (Rattus norvegicus [8]): 0 |
| CN(C)[C@@H]1CCc2cccc(O)c2C1 | 1 | 89 | 44 | 75 | 130 | 79 | 110 | 76 | 88 |  |  |  | Activity (Rattus norvegicus [9]): 4; Activity (Rattus norvegicus [10]): 3; Activity (Rattus norvegicus [11]): 0; Activity (Rattus norvegicus [13]): 0; Activity [16]: 172 ng/g; Activity [18]: 90 ng/g; Activity [20]: 67 ng/g |
| CCN(CC)[C@@H]1CCc2cccc(O)c2C1 | 0.05 |  |  | 9.65 | 70 | 50 | 72 | 47 | 68 | 110 | 87 | 131 | Activity (Rattus norvegicus [21]): 0; Activity (Rattus norvegicus [24]): 3; Activity (Rattus norvegicus [26]): 4 |
| CCCN(CCC)[C@H]1CCc2cccc(O)c2C1 | 0.2 |  |  |  | 114 | 61 | 75 | 53 | 94 | 154 | 95 | 157 | Activity (Rattus norvegicus [27]): 0; Activity (Rattus norvegicus [28]): 4 |
